Assay results from ChEMBL document CHEMBL4130549, “Synthesis and bioactivities study of new antibacterial peptide mimics: The dialkyl cationic amphiphiles” (Eur J Med Chem, 2018).
Activity calls are given as the source filed them. No cut-off for these calls is given here.

What was measured:
Staphylococcus aureus [1] = assay: Antibiofilm activity against Staphylococcus aureus ATCC 29213 assessed as bacterial cell viability in biofilm at 128 ug/ml after 24 hrs (reference value: 21.9 log10CFU/ml); type: functional
Summary of the method: (§1)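 Mid-log cells at ~10⁵ CFU/mL grown stationary in 96-well plates (S. aureus in MHB for 24 h; E. coli in M9 with 0.02% casamino acids and 0.5% glycerol for 72 h). After washing, biofilms exposed 24 h at 37 °C to 2-128 µg/mL; detached with trypsin-EDTA, serially plated, viability given as log10 CFU/well against an untreated control.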

Escherichia coli [2] = assay: Antibiofilm activity against Escherichia coli ATCC 25922 assessed as bacterial cell viability in biofilm at 64 ug/ml after 24 hrs (reference value: 25.9 log10CFU/ml); type: functional; summary of the method: as §1
Escherichia coli [3] = assay: Antibiofilm activity against Escherichia coli ATCC 25922 assessed as bacterial cell viability in biofilm at 32 ug/ml after 24 hrs (reference value: 25.9 log10CFU/ml); type: functional; summary of the method: as §1
Staphylococcus aureus [4] = assay: Bactericidal activity against Staphylococcus aureus ATCC 29213 assessed as time required to kill early exponential phase at 8 ug/ml by time kill assay; type: functional
Summary of the method: (§2)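 Overnight culture diluted 1:10,000 in MHB and shaken at 37 °C, 225 rpm, for 2 h (early exponential) or 5 h (late exponential), then exposed to compound at 6× and 8× MIC in tubes at 37 °C, 225 rpm. Samples (100 µL) taken at intervals, pelleted, resuspended in PBS, and ten-fold dilutions plated on MHA overnight at 37 °C for CFU/mL. Biological replicates.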

Escherichia coli [5] = assay: Bactericidal activity against Escherichia coli ATCC 25922 assessed as time required to kill late exponential phase at 12 to 16 ug/ml by time kill assay; type: functional
Staphylococcus aureus [6] = assay: Bactericidal activity against Staphylococcus aureus ATCC 29213 assessed as time required to kill early exponential phase at 6 ug/ml by time kill assay; type: functional; summary of the method: as §2
Escherichia coli [7] = assay: Antibacterial activity against Escherichia coli ATCC 25922 after 20 serial passages measured after 16 to 20 hrs by broth microdilution method; type: functional, organism-based
Summary of the method: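 Sub-MIC serial passaging: after an initial broth microdilution MIC, cells grown at MIC/2 were transferred into a new MIC assay after each 24 h incubation, for 20 passages. MIC was plotted against days to follow resistance development. Passaging controls were norfloxacin for S. aureus and colistin for E. coli.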

[8] = Selectivity index, ratio of HC50 for sheep RBC to MIC for Escherichia coli ATCC 25922; type: toxicity; conditions: sheep red blood cells (erythrocytes), read-out: Selectivity Index
Summary of the method: (§3)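 HC50 from sheep RBC lysis: 5% RBC suspension exposed 1 h at 37 °C to a 5120–10 µg/mL series, with A540 of supernatant scaled to 0.1% Triton X-100. MIC by CLSI broth microdilution in cation-adjusted MHB, ~10^6 CFU/mL, 256–0.5 µg/mL, 37 °C for 16–20 h, duplicates with at least two repeats.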

Staphylococcus aureus [9] = assay: Antibiofilm activity against Staphylococcus aureus ATCC 29213 assessed as bacterial cell viability in biofilm at 4 ug/ml after 24 hrs (reference value: 21.9 log10CFU/ml); type: functional; summary of the method: as §1
Escherichia coli [10] = assay: Antibiofilm activity against Escherichia coli ATCC 25922 assessed as bacterial cell viability in biofilm at 2 ug/ml after 24 hrs (reference value: 25.9 log10CFU/ml); type: functional; summary of the method: as §1
Staphylococcus aureus [11] = assay: Antibiofilm activity against Staphylococcus aureus ATCC 29213 assessed as bacterial cell viability in biofilm at 8 ug/ml after 24 hrs (reference value: 21.9 log10CFU/ml); type: functional; summary of the method: as §1
Staphylococcus aureus [12] = assay: Bactericidal activity against Staphylococcus aureus ATCC 29213 assessed as time required to kill late exponential phase at 6 to 8 ug/ml by time kill assay; type: functional; summary of the method: as §2
Staphylococcus aureus [13] = assay: Antibiofilm activity against Staphylococcus aureus ATCC 29213 assessed as bacterial cell viability in biofilm at 2 ug/ml after 24 hrs (reference value: 21.9 log10CFU/ml); type: functional; summary of the method: as §1
Escherichia coli [14] = assay: Antibiofilm activity against Escherichia coli ATCC 25922 assessed as bacterial cell viability in biofilm at 8 ug/ml after 24 hrs (reference value: 25.9 log10CFU/ml); type: functional; summary of the method: as §1
Escherichia coli [15] = assay: Bactericidal activity against Escherichia coli ATCC 25922 assessed as time required to kill early exponential phase at 12 to 16 ug/ml by time kill assay; type: functional
Escherichia coli [16] = assay: Antibiofilm activity against Escherichia coli ATCC 25922 after 24 hrs by crystal violet staining method; type: functional
Summary of the method: (§4)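 MBIC: twofold dilutions in MHB inoculated with 1:1000-diluted exponential-phase culture (10⁸ CFU/mL), 24 h at 37 °C. Wells rinsed, stained 10 min with 0.1% crystal violet, dye dissolved in ethanol, OD540 read; MBIC80 taken from dose–response versus untreated wells.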

Staphylococcus aureus [17] = assay: Antibiofilm activity against Staphylococcus aureus ATCC 29213 assessed as bacterial cell viability in biofilm at 32 ug/ml after 24 hrs (reference value: 21.9 log10CFU/ml); type: functional; summary of the method: as §1
Escherichia coli [18] = assay: Antibiofilm activity against Escherichia coli ATCC 25922 after 24 hrs by turbidity method; type: functional
Summary of the method: (§5)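 MBEC: biofilms grown 24 h at 37 °C from 1:1000-diluted exponential-phase culture; planktonic cells removed, twofold dilutions in fresh medium added for 24 h at 37 °C, then fresh medium alone for 24 h recovery. MBEC is the lowest concentration with no visible turbidity.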

Staphylococcus aureus [19] = assay: Antibiofilm activity against Staphylococcus aureus ATCC 29213 assessed as bacterial cell viability in biofilm at 16 ug/ml after 24 hrs (reference value: 21.9 log10CFU/ml); type: functional; summary of the method: as §1
Escherichia coli [20] = assay: Antibiofilm activity against Escherichia coli ATCC 25922 at 8 to 128 ug/ml after 72 hrs by crystal violet staining based assay; type: functional, organism-based
Summary of the method: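 Biofilms grown in 24-well plates for about 72 h at 37 °C, treated, stained with 1.0% crystal violet, rinsed, dried, dye taken up in 95% ethanol for 1 h at room temperature, then photographed.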

Staphylococcus aureus [21] = assay: Antibiofilm activity against Staphylococcus aureus ATCC 29213 after 24 hrs by turbidity method; type: functional; summary of the method: as §5
Escherichia coli [22] = assay: Ratio of MBEC to MIC for Escherichia coli ATCC 25922 after 24 hrs; type: functional
Summary of the method: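 For MBEC, biofilms grown 24 h at 37 °C from a 1:1000 dilution of exponential-phase culture, washed, exposed 24 h to two-fold compound dilutions in fresh medium, then recovered 24 h in medium alone; MBEC is the lowest concentration with no turbidity. MIC by CLSI broth microdilution in cation-adjusted MHB, ~10^6 CFU/mL inoculum, 37 °C, 16–20 h.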

[23] = Selectivity index, ratio of HC50 for sheep RBC to MIC for Staphylococcus aureus ATCC 29213; type: toxicity; conditions: sheep red blood cells (erythrocytes), read-out: Selectivity Index; summary of the method: as §3
Staphylococcus aureus [24] = assay: Antibiofilm activity against Staphylococcus aureus ATCC 29213 after 24 hrs by crystal violet staining method; type: functional; summary of the method: as §4

Work on `CCCCCCCCCN(CCCCCCCCC)C(=O)[C@@H](N)CCCCN.Cl.Cl` yielded an Activity (Staphylococcus aureus [1]) of 7.6 log10CFU, an Activity (Escherichia coli [2]) of 0.3 log10CFU and an Activity (Escherichia coli [3]) of 2.1 log10CFU. The Time (Staphylococcus aureus [4]) was 0.5 h, the Time (Escherichia coli [5]) was 1 h and the Time (Staphylococcus aureus [6]) was 120 min. For the same compound, the Activity (Escherichia coli [7]) was “Active”, the selectivity ratio [8] was 66.5 and the Activity (Staphylococcus aureus [9]) was 18.6 log10CFU. The Activity (Escherichia coli [10]) was 24.7 log10CFU, the Activity (Staphylococcus aureus [11]) was 11.9 log10CFU and the Time (Staphylococcus aureus [12]) was 6 h. The Activity (Staphylococcus aureus [13]) was 19.9 log10CFU, the Activity (Escherichia coli [14]) was 8.4 log10CFU and the Time (Escherichia coli [15]) was 0.5 h. It also gave an MBIC80 (Escherichia coli [16]) of 53.9 µg/mL, an MBIC90 (Escherichia coli [16]) of 73.6 µg/mL and an Activity (Staphylococcus aureus [17]) of 9.9 log10CFU. The MBEC (Escherichia coli [18]) was 128 µg/mL, the Activity (Staphylococcus aureus [19]) was 11.5 log10CFU and the Activity (Escherichia coli [20]) was “Active”. It also gave an MBEC (Staphylococcus aureus [21]) of 64 µg/mL, a Ratio (Escherichia coli [22]) of 64 and a selectivity ratio [23] of 133. For the same compound, the MBIC80 (Staphylococcus aureus [24]) was 18 µg/mL and the MBIC90 (Staphylococcus aureus [24]) was 26.9 µg/mL.
